# Measurements: ChEMBL document CHEMBL5724801, “EUbOPEN Chemogenomics Library - Multiplex” (2024)
# Where “and” joins values, the source holds several entries; their conditions need not be identical. Equal values may be shown once.
# System: HEK-293T
# Test: Multiplex assay against HEK293T
# Format: toxicity, cell-based
# Details: human, 12 h, 1 µM, compound concentration 1 uM
# Method in brief: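 Phenotypes for tubulin, mitochondrial mass and membrane permeability are expressed as per cents of healthy-nucleus cells. Cells were stained live at seeding with Hoechst33342, BioTracker Green Microtubule Cytoskeleton Dye, MitoTracker Red and Annexin V Alexa Fluor 680, then imaged after compound addition on a CQ1 microscope at 37°C and 5% CO2. Machine-learning gating in CellPathfinder separated Hoechst high-intensity objects from normal cells, divided normal cells by nuclear state (healthy, pyknosed, fragmented) and divided pyknosed cells into mitotic or apoptotic.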
SMILES,Population Apoptotic (%),Population Fragmented Nuclei (%),Population Healthy Nuclei (%),Population Hoechst High Intensity Objects (%),Population Membrane Permeable-Phenotype (%),Population Mitochondria Different-Phenotype (%),Population Mitotic Cells (%),Population Normal (%),Population Pyknosed Nuclei (%),Population Tubulin-Different-Phenotype (%)
CN1CCN(c2ccc(Nc3c4ccccc4nc4ccccc34)cc2)CC1.Cl.Cl.O,42% and 55%,7% and 4%,81% and 90%,3% and 1%,0%,50% and 59%,57% and 45%,96% and 98%,11% and 5%,28% and 20%
CC(=O)NCC(=O)N1[C@@H]2CC[C@H]1c1ccc(Nc3ncc(C(F)(F)F)c(NC4CCC4)n3)cc12 [PF-03814735],13.45% and 7.26%,1.8% and 4%,–,0.36% and 0%,0% and 5%,42.86% and 15%,86.55% and 92.74%,99.64% and 100%,42.81% and 82.67%,–
Cn1ncnc1COc1nn2c(-c3cc(F)ccc3F)nnc2cc1C(C)(C)C,8.93% and 7.56%,2.83% and 4.35%,–,0%,–,29.79% and 46.15%,91.07% and 92.44%,100%,52.83% and 86.23%,–
COc1cc(Nc2ncc3c(n2)-c2ccc(Cl)cc2C(c2c(F)cccc2OC)=NC3)ccc1C(=O)O [ALISERTIB],38% and 61%,3% and 7%,88% and 85%,5% and 7%,0%,44% and 69%,61% and 38%,94% and 93%,7%,46% and 49%

# Same assay, conditions: human, 12 h, 1 µM, compound concentration 1 uM
row,SMILES,Total Cell Count
1,CN1CCN(c2ccc(Nc3c4ccccc4nc4ccccc34)cc2)CC1.Cl.Cl.O,411 and 364
2,CC(=O)NCC(=O)N1[C@@H]2CC[C@H]1c1ccc(Nc3ncc(C(F)(F)F)c(NC4CCC4)n3)cc12 [PF-03814735],279 and 150
3,Cn1ncnc1COc1nn2c(-c3cc(F)ccc3F)nnc2cc1C(C)(C)C,318 and 138

# Same assay, conditions: human, 12 h, 10 µM, compound concentration 10 uM
SMILES,Population Apoptotic (%),Population Fragmented Nuclei (%),Population Healthy Nuclei (%),Population Hoechst High Intensity Objects (%),Population Membrane Permeable-Phenotype (%),Population Mitochondria Different-Phenotype (%),Population Mitotic Cells (%),Population Normal (%),Population Pyknosed Nuclei (%),Population Tubulin-Different-Phenotype (%)
CN1CCN(c2ccc(Nc3c4ccccc4nc4ccccc34)cc2)CC1.Cl.Cl.O,100%,24% and 40%,74% and 58%,1% and 0%,0,99% and 100%,0%,98% and 99%,1%,97% and 92%
CC(=O)NCC(=O)N1[C@@H]2CC[C@H]1c1ccc(Nc3ncc(C(F)(F)F)c(NC4CCC4)n3)cc12 [PF-03814735],22.73% and 21.78%,2.61% and 0.88%,–,0.65% and 0%,0,27.87% and 27.27%,77.27% and 78.22%,99.35% and 100%,57.52% and 89.38%,75.41% and 45.45%
Cn1ncnc1COc1nn2c(-c3cc(F)ccc3F)nnc2cc1C(C)(C)C,12.9% and 20.39%,0.72% and 5.3%,43.73% and 16.67%,0%,–,–,87.1% and 79.61%,100%,55.56% and 78.03%,22.95% and 27.27%
COc1cc(Nc2ncc3c(n2)-c2ccc(Cl)cc2C(c2c(F)cccc2OC)=NC3)ccc1C(=O)O [ALISERTIB],61% and 88%,8% and 9%,74% and 72%,9% and 15%,0,80% and 82%,–,90% and 84%,16% and 17%,68% and 54%

# Same assay, conditions: human, 12 h, 10 µM, compound concentration 10 uM
row,SMILES,Total Cell Count
1,CN1CCN(c2ccc(Nc3c4ccccc4nc4ccccc34)cc2)CC1.Cl.Cl.O,234 and 194
2,CC(=O)NCC(=O)N1[C@@H]2CC[C@H]1c1ccc(Nc3ncc(C(F)(F)F)c(NC4CCC4)n3)cc12 [PF-03814735],154 and 113
3,Cn1ncnc1COc1nn2c(-c3cc(F)ccc3F)nnc2cc1C(C)(C)C,279 and 132

# Same assay, conditions: human, 24 h, 1 µM, compound concentration 1 uM
SMILES,Population Apoptotic (%),Population Fragmented Nuclei (%),Population Healthy Nuclei (%),Population Hoechst High Intensity Objects (%),Population Membrane Permeable-Phenotype (%),Population Mitochondria Different-Phenotype (%),Population Mitotic Cells (%),Population Normal (%),Population Pyknosed Nuclei (%),Population Tubulin-Different-Phenotype (%)
CN1CCN(c2ccc(Nc3c4ccccc4nc4ccccc34)cc2)CC1.Cl.Cl.O,42% and 46%,9%,84% and 86%,2% and 0%,0%,40% and 44%,57% and 53%,97% and 99%,5% and 4%,14% and 12%
CC(=O)NCC(=O)N1[C@@H]2CC[C@H]1c1ccc(Nc3ncc(C(F)(F)F)c(NC4CCC4)n3)cc12 [PF-03814735],21.25% and 13.04%,1.47% and 2.07%,75.07% and 34.48%,0%,0.78% and 4%,20.31% and 10%,78.75% and 86.96%,100%,23.46% and 63.45%,–
Cn1ncnc1COc1nn2c(-c3cc(F)ccc3F)nnc2cc1C(C)(C)C,10.85% and 17.5%,2.35% and 3.27%,–,0%,–,20.12% and 10.71%,89.15% and 82.5%,100%,27.56% and 78.43%,23.17% and 10.71%
COc1cc(Nc2ncc3c(n2)-c2ccc(Cl)cc2C(c2c(F)cccc2OC)=NC3)ccc1C(=O)O [ALISERTIB],50% and 47%,10% and 9%,82% and 81%,3% and 9%,0%,25% and 47%,50% and 52%,96% and 90%,7% and 9%,31% and 30%

# Same assay, conditions: human, 24 h, 1 µM, compound concentration 1 uM
row,SMILES,Total Cell Count
1,CN1CCN(c2ccc(Nc3c4ccccc4nc4ccccc34)cc2)CC1.Cl.Cl.O,455 and 362
2,CC(=O)NCC(=O)N1[C@@H]2CC[C@H]1c1ccc(Nc3ncc(C(F)(F)F)c(NC4CCC4)n3)cc12 [PF-03814735],341 and 145

# Same assay, conditions: human, 24 h, 10 µM, compound concentration 10 uM
SMILES,Population Apoptotic (%),Population Fragmented Nuclei (%),Population Healthy Nuclei (%),Population Hoechst High Intensity Objects (%),Population Membrane Permeable-Phenotype (%),Population Mitochondria Different-Phenotype (%),Population Mitotic Cells (%),Population Normal (%),Population Pyknosed Nuclei (%),Population Tubulin-Different-Phenotype (%)
CN1CCN(c2ccc(Nc3c4ccccc4nc4ccccc34)cc2)CC1.Cl.Cl.O,100%,28% and 45%,69% and 53%,2% and 0%,0%,100%,0%,97% and 99%,2% and 0%,92% and 91%
CC(=O)NCC(=O)N1[C@@H]2CC[C@H]1c1ccc(Nc3ncc(C(F)(F)F)c(NC4CCC4)n3)cc12 [PF-03814735],65.09% and 50.43%,0.99% and 0.8%,–,0%,0%,90.53% and 33.33%,34.91% and 49.57%,100%,52.22% and 92%,–
Cn1ncnc1COc1nn2c(-c3cc(F)ccc3F)nnc2cc1C(C)(C)C,25.69% and 29.36%,1.85% and 4.23%,–,0.52% and 0%,–,34.22% and 18.52%,74.31% and 70.64%,99.48% and 100%,28.76% and 76.76%,50.19% and 33.33%
COc1cc(Nc2ncc3c(n2)-c2ccc(Cl)cc2C(c2c(F)cccc2OC)=NC3)ccc1C(=O)O [ALISERTIB],54% and 56%,8% and 12%,74% and 55%,–,0% and 1%,75% and 86%,45% and 43%,93% and 65%,16% and 31%,64% and 50%

# Same assay, conditions: human, 24 h, 10 µM, compound concentration 10 uM
row,SMILES,Total Cell Count
1,CN1CCN(c2ccc(Nc3c4ccccc4nc4ccccc34)cc2)CC1.Cl.Cl.O,247 and 206
2,CC(=O)NCC(=O)N1[C@@H]2CC[C@H]1c1ccc(Nc3ncc(C(F)(F)F)c(NC4CCC4)n3)cc12 [PF-03814735],203 and 125
3,Cn1ncnc1COc1nn2c(-c3cc(F)ccc3F)nnc2cc1C(C)(C)C,381 and 142

# Same assay, conditions: human, 48 h, 1 µM, compound concentration 1 uM
SMILES,Population Apoptotic (%),Population Fragmented Nuclei (%),Population Healthy Nuclei (%),Population Hoechst High Intensity Objects (%),Population Membrane Permeable-Phenotype (%),Population Mitochondria Different-Phenotype (%),Population Mitotic Cells (%),Population Normal (%),Population Pyknosed Nuclei (%),Population Tubulin-Different-Phenotype (%)
CN1CCN(c2ccc(Nc3c4ccccc4nc4ccccc34)cc2)CC1.Cl.Cl.O,45% and 60%,11% and 10%,82% and 85%,3% and 1%,0%,30% and 36%,54% and 40%,96% and 98%,6% and 3%,16% and 12%
CC(=O)NCC(=O)N1[C@@H]2CC[C@H]1c1ccc(Nc3ncc(C(F)(F)F)c(NC4CCC4)n3)cc12 [PF-03814735],15.15% and 12.5%,5.66% and 2.01%,86.88% and 71.14%,0%,3.65% and 1.89%,–,84.85% and 87.5%,100%,–,–
Cn1ncnc1COc1nn2c(-c3cc(F)ccc3F)nnc2cc1C(C)(C)C,9.38% and 21.84%,2.19% and 2.84%,86.12% and 47.73%,0% and 0.56%,–,20.57% and 32.14%,90.62% and 78.16%,100% and 99.44%,–,–
COc1cc(Nc2ncc3c(n2)-c2ccc(Cl)cc2C(c2c(F)cccc2OC)=NC3)ccc1C(=O)O [ALISERTIB],31% and 57%,14% and 16%,79% and 77%,–,0%,14% and 27%,68% and 42%,96% and 84%,5%,17% and 24%

# Same assay, conditions: human, 48 h, 1 µM, compound concentration 1 uM
row,SMILES,Total Cell Count
1,CN1CCN(c2ccc(Nc3c4ccccc4nc4ccccc34)cc2)CC1.Cl.Cl.O,581 and 411
2,CC(=O)NCC(=O)N1[C@@H]2CC[C@H]1c1ccc(Nc3ncc(C(F)(F)F)c(NC4CCC4)n3)cc12 [PF-03814735],442 and 149

# Same assay, conditions: human, 48 h, 10 µM, compound concentration 10 uM
SMILES,Population Apoptotic (%),Population Fragmented Nuclei (%),Population Healthy Nuclei (%),Population Hoechst High Intensity Objects (%),Population Membrane Permeable-Phenotype (%),Population Mitochondria Different-Phenotype (%),Population Normal (%),Population Pyknosed Nuclei (%),Population Tubulin-Different-Phenotype (%),Total Cell Count
CN1CCN(c2ccc(Nc3c4ccccc4nc4ccccc34)cc2)CC1.Cl.Cl.O,100% and 66%,34% and 52%,56% and 46%,11% and 5%,0%,100% and 99%,88% and 94%,9% and 1%,88% and 89%,318 and 272
CC(=O)NCC(=O)N1[C@@H]2CC[C@H]1c1ccc(Nc3ncc(C(F)(F)F)c(NC4CCC4)n3)cc12 [PF-03814735],68.24% and 37.78%,2.53% and 2.44%,61.6% and 24.39%,0%,0.68% and 0%,97.95% and 76.67%,100%,35.86% and 73.17%,–,237 and 123
Cn1ncnc1COc1nn2c(-c3cc(F)ccc3F)nnc2cc1C(C)(C)C,22.83% and 17.39%,1.92%,77.76% and 53.85%,0.32% and 0%,–,45.27% and 57.14%,99.68% and 100%,20.32% and 44.23%,–,–
COc1cc(Nc2ncc3c(n2)-c2ccc(Cl)cc2C(c2c(F)cccc2OC)=NC3)ccc1C(=O)O [ALISERTIB],48% and 82%,13% and 19%,78% and 61%,–,0% and 4%,57% and 73%,94% and 67%,7% and 19%,42% and 38%,–

# Same assay, conditions: human, 48 h, 10 µM, compound concentration 10 uM
row,SMILES,Population Mitotic Cells (%)
1,CC(=O)NCC(=O)N1[C@@H]2CC[C@H]1c1ccc(Nc3ncc(C(F)(F)F)c(NC4CCC4)n3)cc12 [PF-03814735],31.76% and 62.22%
2,Cn1ncnc1COc1nn2c(-c3cc(F)ccc3F)nnc2cc1C(C)(C)C,77.17% and 82.61%
